We go through 5 compounds from ChEMBL document CHEMBL1121813, “Dihydrochalcone sweeteners. A study of the atypical temporal phenomena” (1981).

Assay type in all cases: functional
Assay [1] is filed under the species Homo sapiens. The assay can be described thus: Number of taste judgments per compound.
For assay [2], the species on record is Homo sapiens. The assay can be described thus: Experimentally determined perceived intensity of compound at a concentration of 1000 ppm (mean value). An outline of the steps: (§1)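 Trained human sensory panel of judges tasted aqueous solutions of the compound. Samples had to be ≥95 weight % pure (HPLC, proton titration, Karl Fischer), non-mutagenic in five Salmonella typhimurium strains with and without microsomal activation, and non-toxic in a single-oral-dose mouse test. Perceived intensity (Ip) was read from time–intensity curves at 4- or 6-s intervals and averaged. Outliers at the 95% level were rejected by t-value. Values reported as mean (2Sm).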

The species entered for assay [3] is Homo sapiens. The assay can be described thus: Percentage of judgments reporting an aftertaste at a concentration of 1000 ppm. An outline of the steps:
(§2)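 Trained judges tasted aqueous solutions of the compounds, which had to be ≥95 weight percent pure and to have passed mutagenicity and single oral dose toxicity screening. The value is the percentage of panel judgments reporting an aftertaste. Where given, its character is recorded as sweet, bitter or bitter-sweet.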

For assay [4], the species on record is Homo sapiens. Description: Intensity calculated on a weight basis relative to an 85500 ppm sucrose solution at a concentration of 260 ppm (mean value). An outline of the steps: (§3)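 Trained human panel tasted aqueous solutions of purity-checked (≥95 weight percent) compounds cleared for mutagenicity and mouse oral toxicity. Weight-basis intensity I_w = perceived intensity × (85500 ppm sucrose / compound concentration in ppm). The mean is reported with 2S_m limits; data deviating excessively at 95% confidence were rejected by the t-value method.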

Assay [5] is filed under the species Homo sapiens. The assay can be described thus: Sweet character at a concentration of 260 ppm (mean value).
For assay [6], the species on record is Homo sapiens. The assay can be described thus: Percentage of judgments reporting an aftertaste at a concentration of 260 ppm and character thereof. An outline of the steps: as §2
The species entered for assay [7] is Homo sapiens. The assay can be described thus: Salty character at a concentration of 260 ppm (mean value).
The species named for assay [8] is Homo sapiens. Description: Bitter character at a concentration of 260 ppm (mean value). An outline of the steps: (§4)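 Trained human panel tasted aqueous solutions. Each judge reported whether there was an aftertaste and its character (sweet, bitter or bitter-sweet). The value is the percentage of judgments reporting a bitter aftertaste.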
The species entered for assay [9] is Homo sapiens. Description: Sweet / Bitter character at a concentration of 260 ppm (mean value); 94/6.
The species entered for assay [10] is Homo sapiens. Description: Experimentally determined perceived intensity of compound at a concentration of 260 ppm (mean value). An outline of the steps: as §1
The species named for assay [11] is Homo sapiens. The assay can be described thus: Sour character at a concentration of 260 ppm (mean value).
The species named for assay [12] is Homo sapiens. Description: Other taste character at a concentration of 260 ppm (mean value). An outline of the steps:
(§5)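 Trained human sensory panel (Swartz method) tasted dilute aqueous solutions of the compounds, which had to be ≥95 weight percent pure and free of mutagenicity and toxicity. Taste character is reported as the mean value with 2S_m limits. Data deviating excessively at the 95% confidence level were rejected by the t-value method.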

The species entered for assay [13] is Homo sapiens. Description: Intensity calculated on a molar basis relative to a 0.25 M sucrose solution at a concentration of 260 ppm (mean value). An outline of the steps: (§6)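 Trained human judges tasted aqueous solutions of the test compound; compounds were first required to be ≥95 weight percent pure and free of mutagenicity (five Salmonella typhimurium strains, ± microsomal activation) and of single oral dose mouse toxicity. Molar intensity I_m = perceived intensity × (0.25 M sucrose / compound molar concentration). The mean is reported with 2S_m limits; outliers were rejected at 95% confidence by t-value.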

The species named for assay [14] is Homo sapiens. The assay can be described thus: Sweet character at a concentration of 2000 ppm (mean value). An outline of the steps:
as §5

Assay [15] is filed under the species Homo sapiens. The assay can be described thus: Percentage of judgments reporting an aftertaste at a concentration of 2000 ppm. The gist of the method: as §2
The species named for assay [16] is Homo sapiens. The assay can be described thus: Intensity calculated on a molar basis relative to a 0.25 M sucrose solution at a concentration of 2000 ppm (mean value). The gist of the method:
as §6

The species named for assay [17] is Homo sapiens. The assay can be described thus: Bitter character at a concentration of 2000 ppm (mean value). An outline of the steps: as §4
For assay [18], the species on record is Homo sapiens. Description: Sweet / Bitter character at a concentration of 2000 ppm (mean value).
Assay [19] is filed under the species Homo sapiens. Description: Intensity calculated on a weight basis relative to an 85500 ppm sucrose solution at a concentration of 2000 ppm (mean value). An outline of the steps:
as §3

For assay [20], the species on record is Homo sapiens. Description: Sour character at a concentration of 2000 ppm (mean value). The gist of the method: as §5
Assay [21] is filed under the species Homo sapiens. The assay can be described thus: Salty character at a concentration of 2000 ppm (mean value). An outline of the steps: as §5
The species entered for assay [22] is Homo sapiens. Description: Experimentally determined perceived intensity of compound at a concentration of 2000 ppm (mean value). The gist of the method: as §1
Assay [23] is filed under the species Homo sapiens. The assay can be described thus: Other taste character at a concentration of 2000 ppm (mean value). The gist of the method:
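Trained human panel tasted aqueous solutions of each compound. Aftertaste is scored as the percentage of judgments reporting one, with its character coded sweet (s), bitter (b) or bitter-sweet (bs).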

The species named for assay [24] is Homo sapiens. Description: Bitter character at a concentration of 244 ppm (mean value). An outline of the steps: as §4
The species named for assay [25] is Homo sapiens. The assay can be described thus: Intensity calculated on a molar basis relative to a 0.25 M sucrose solution at a concentration of 244 ppm (mean value). The gist of the method:
as §6

For assay [26], the species on record is Homo sapiens. The assay can be described thus: Sour character at a concentration of 244 ppm (mean value).
For assay [27], the species on record is Homo sapiens. Description: Experimentally determined perceived intensity of compound at a concentration of 244 ppm (mean value). An outline of the steps: as §1
Assay [28] is filed under the species Homo sapiens. Description: Intensity calculated on a weight basis relative to an 85500 ppm sucrose solution at a concentration of 244 ppm (mean value). An outline of the steps:
as §3

The species named for assay [29] is Homo sapiens. The assay can be described thus: Salty character at a concentration of 244 ppm (mean value).
For assay [30], the species on record is Homo sapiens. Description: Sweet character at a concentration of 244 ppm (mean value).
For assay [31], the species on record is Homo sapiens. The assay can be described thus: Other taste character at a concentration of 244 ppm (mean value). The gist of the method:
as §5

The species entered for assay [32] is Homo sapiens. The assay can be described thus: Sweet / Bitter character at a concentration of 244 ppm (mean value).
Assay [33] is filed under the species Homo sapiens. Description: Percentage of judgments reporting an aftertaste at a concentration of 244 ppm and character thereof; Bitter. An outline of the steps:
as §2

The species named for assay [34] is Homo sapiens. Description: Sweet / Bitter character at a concentration of 251 ppm (mean value); 51/49.
The species entered for assay [35] is Homo sapiens. The assay can be described thus: Experimentally determined perceived intensity of compound at a concentration of 251 ppm (mean value). The gist of the method: as §1
The species named for assay [36] is Homo sapiens. Description: Bitter character at a concentration of 251 ppm (mean value). The gist of the method: as §4
The species named for assay [37] is Homo sapiens. Description: Intensity calculated on a molar basis relative to a 0.25 M sucrose solution at a concentration of 251 ppm (mean value). The gist of the method:
as §6

The species entered for assay [38] is Homo sapiens. Description: Intensity calculated on a weight basis relative to an 85500 ppm sucrose solution at a concentration of 251 ppm (mean value). The gist of the method: as §3
The species named for assay [39] is Homo sapiens. The assay can be described thus: Sweet character at a concentration of 251 ppm (mean value). The gist of the method: as §5
The species named for assay [40] is Homo sapiens. Description: Salty character at a concentration of 251 ppm (mean value). The gist of the method:
as §5

The species named for assay [41] is Homo sapiens. The assay can be described thus: Sour character at a concentration of 251 ppm (mean value). The gist of the method: as §5
Assay [42] is filed under the species Homo sapiens. Description: Percentage of judgments reporting an aftertaste at a concentration of 251 ppm and character thereof. The gist of the method:
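Trained human sensory panel; compounds tasted in aqueous solution. Before panel work, compounds had to be ≥95 weight percent pure (HPLC, proton titration, Karl Fischer) and free of mutagenicity (five Salmonella typhimurium strains, ± microsomal activation) and single oral dose mouse toxicity. Value is the percentage of judgments reporting an aftertaste, with its character recorded as sweet, bitter or bitter-sweet.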

The species entered for assay [43] is Homo sapiens. Description: Other taste character at a concentration of 251 ppm (mean value). The gist of the method:
as §5

Consider `COc1ccc(CCC(=O)OC2C[C@](O)(C(=O)O)C[C@@H](O)[C@H]2O)cc1O` (some centres not stated), for which the Judgments in the assay filed under Homo sapiens [1] is 1; in the assay filed under Homo sapiens [3] it was 0. Also, the IP in the assay filed under Homo sapiens [2] worked out at 0.

As for `COc1ccc(CCC(=O)c2c(O)cc(OCC(=O)[O-])cc2O)cc1O.[Na+]`, the IW in the assay listed under Homo sapiens [4] is on record as 300. Further, the Taste character is 76 in the assay filed under Homo sapiens [5]; 0 in the assay filed under Homo sapiens [7]; 5 in the assay listed under Homo sapiens [8]; 94 in the assay listed under Homo sapiens [9]; 0 in the assay filed under Homo sapiens [11]; 19 in the assay filed under Homo sapiens [12]. The Judgments in the assay filed under Homo sapiens [6] is 100; in the assay filed under Homo sapiens [1] it was 12. In the assay listed under Homo sapiens [10], this compound had an IP of 0.9. For the same compound, the IM in the assay listed under Homo sapiens [13] was 330.

On to `COc1ccc(C2OC[C@@H]3OC(O)[C@@H](O)[C@H](O)[C@H]3O2)cc1O` (some centres not stated), for which the Taste character was found to be 0 in the assay filed under Homo sapiens [14]; 100 in the assay listed under Homo sapiens [17]; 0 in the assay listed under Homo sapiens [18]; 0 in the assay filed under Homo sapiens [20]; 0 in the assay filed under Homo sapiens [21]; 0 in the assay filed under Homo sapiens [23]. Also, the Judgments in the assay listed under Homo sapiens [15] was determined as 0; in the assay listed under Homo sapiens [1] it was 1. Besides, in the assay listed under Homo sapiens [16], the IM is on record as 10. In the assay filed under Homo sapiens [19], the IW is reported as 10. Also, the IP in the assay filed under Homo sapiens [22] was 0.3.

On to `COc1ccc(CCC(=O)O)cc1O`, for which the Taste character is 28 in the assay listed under Homo sapiens [24]; 69 in the assay listed under Homo sapiens [26]; 0 in the assay listed under Homo sapiens [29]; 0 in the assay filed under Homo sapiens [30]; 3 in the assay listed under Homo sapiens [31]; 0 in the assay filed under Homo sapiens [32]. Also, in the assay filed under Homo sapiens [25], the IM is listed as 120. This compound also came in with an IP in the assay filed under Homo sapiens [27] of 0.6. In addition, the IW in the assay listed under Homo sapiens [28] is given as 210. For the same compound, the Judgments in the assay listed under Homo sapiens [1] is listed as 8; in the assay listed under Homo sapiens [33], 50.

Consider `CCCOc1ccc(CCC(=O)c2c(O)cc(OCC(=O)[O-])cc2O)cc1O.[Na+]`, for which the Taste character in the assay filed under Homo sapiens [34] worked out at 51; in the assay listed under Homo sapiens [36], 38; in the assay listed under Homo sapiens [39] it was 39; in the assay filed under Homo sapiens [40], 0; in the assay listed under Homo sapiens [41] it was 0; in the assay filed under Homo sapiens [43], 23. Besides, the IP in the assay listed under Homo sapiens [35] is on record as 0.72. Further, in the assay listed under Homo sapiens [37], the IM was 300. For the same compound, the IW in the assay filed under Homo sapiens [38] is on record as 240. Further, the Judgments in the assay filed under Homo sapiens [1] is on record as 12; in the assay filed under Homo sapiens [42], 100.
